ChEMBL document CHEMBL4732121, “Imidazo[1,2-a]quinoxalines for melanoma treatment with original mechanism of action” (Eur J Med Chem, 2021)
The source made the active and inactive calls. The rule behind the calls is not given here.

Experiments:
[1] = Inhibition of pig brain tubulin polymerization at 5 uM measured after 45 mins by turbidimetry based spectrophotometric method relative to control; format: tissue-based, Sus scrofa; conditions: 0.75 h
A-375 [2] = test: Antiproliferative activity against human A-375 cells assessed as reduction in cell viability measured after 96 hrs by MTT assay; format: functional, cell-based; conditions: Homo sapiens, A-375, 96 h
Method in brief: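 A375 cells in RPMI-1640 with 10% heat-inactivated FBS, 2 mM L-glutamine and antibiotics, 37°C, 5% CO₂. Seeded at 5000 cells/well and attached overnight, then exposed to 10⁻⁵–3.2.10⁻⁹ M in 0.15% DMSO/medium for 96 h. MTT at 0.5 mg/ml final for 4 h, formazan dissolved in 10% SDS/0.01 M HCl, OD 570 nm. At least three experiments in triplicate; IC50 from sigmoidal dose–response curves.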

MeWo = test: Antiproliferative activity against human MeWo cells assessed as reduction in cell viability measured after 96 hrs by MTT assay; format: functional, cell-based
A2058 = test: Antiproliferative activity against human A2058 cells assessed as reduction in cell viability measured after 96 hrs by MTT assay; format: functional, cell-based; conditions: A2058, 96 h
IPC-298 = test: Antiproliferative activity against human IPC-298 cells assessed as reduction in cell viability measured after 96 hrs by MTT assay; format: functional, cell-based; conditions: IPC-298, 96 h
[3] = Cytotoxicity against human PBMC cells assessed as reduction in cell viability at 0.2 mM measured after 96 hrs by MTT assay; format: cell-based; conditions: 200 µM
A-375 [4] = test: Antitumor activity against human A-375 cells xenografted in Balb/c nude mouse assessed as reduction in tumor size at 75 mg/kg, ip administered 3 times a week during first week and twice a week for 2 week by caliper method relative to control; format: functional; parameters: scale not given: the % may be the effect or the level left; conditions: time 3 weeks
Method in brief: (§1)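 Balb/c nude mice given 10×10^6 A375 cells in PBS subcutaneously in the right flank under isoflurane. Groups of 6-12 allocated on Day 14 at 110-130 mm^3 mean tumor volume; dosed ip for three weeks. Drug in DMSO/Tween 80 (1:1) diluted with saline; vehicle DMSO/Tween 80/saline (1:1:8). Tumors fixed in buffered 3.7% formalin and read blind by a veterinary pathologist after mid-sagittal section.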

[5] = Toxicity in Balb/c nude mouse xenografted with human A-375 cells assessed as morbidity at 75 mg/kg, ip administered 3 times a week during first week and twice a week for 2 week; format: organism-based; conditions: in vivo, 504 h, time 3 weeks
Method in brief: (§2)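 Balb/c nude mice inoculated s.c. in right flank with 10×10^6 A375 cells in PBS under isoflurane; dosing started once mean tumor volume reached 110-130 mm3, groups allocated Day 14. IP dosing for three weeks; vehicle DMSO/Tween 80 (vol/vol) plus injectable saline (8 vol), solutions made daily. Body weight followed during treatment; gross pathology at study termination; n = 4 mice per group reported.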

[6] = Toxicity in Balb/c nude mouse xenografted with human A-375 cells assessed as mortality at 75 mg/kg, ip administered 3 times a week during first week and twice a week for 2 week; format: organism-based; conditions: in vivo, 504 h, time 3 weeks; method in brief: as §2
[7] = Toxicity in Balb/c nude mouse xenografted with human A-375 cells assessed as effect on gut pathology at 75 mg/kg, ip administered 3 times a week during first week and twice a week for 2 week measured post last dose by pathological analysis; format: organism-based; conditions: in vivo, 504 h, time 3 weeks; method in brief: as §2
[8] = Toxicity in Balb/c nude mouse xenografted with human A-375 cells assessed as effect on pancreas pathology at 75 mg/kg, ip administered 3 times a week during first week and twice a week for 2 week measured post last dose by pathological analysis; format: organism-based; conditions: in vivo, 504 h, time 3 weeks; method in brief: as §2
[9] = Toxicity in Balb/c nude mouse xenografted with human A-375 cells assessed as change in body weight at 30 mg/kg, ip administered 5 times a week for 3 weeks; format: organism-based; conditions: in vivo, 504 h
[10] = Toxicity in Balb/c nude mouse xenografted with human A-375 cells assessed as adverse effect at 30 mg/kg, ip administered 5 times a week for 3 weeks; format: organism-based; conditions: in vivo, 504 h
[11] = Toxicity in Balb/c nude mouse xenografted with human A-375 cells assessed as pathological changes at 30 mg/kg, ip administered 5 times a week for 3 weeks measured post last dose by histopathological analysis; format: organism-based; conditions: in vivo, 504 h
A-375 [12] = test: Antitumor activity against human A-375 cells xenografted in Balb/c nude mouse assessed as reduction in tumor size at 25 mg/kg, ip administered 3 times a week for 3 weeks by caliper method relative to control; format: functional; parameters: scale not given: the % may be the effect or the level left; method in brief: as §1
A-375 [13] = test: Antitumor activity against human A-375 cells xenografted in Balb/c nude mouse assessed as reduction in tumor weight at 30 mg/kg, ip administered 5 times a week for 3 weeks measured post last dose; format: functional, organism-based; method in brief: as §1
A-375 [14] = test: Antitumor activity against human A-375 cells xenografted in Balb/c nude mouse assessed as reduction in tumor weight at 25 mg/kg, ip administered 3 times a week for 3 weeks measured post last dose; format: functional, organism-based; method in brief: as §1
A-375 [15] = test: Antitumor activity against human A-375 cells xenografted in ip dosed Balb/c nude mouse assessed as reduction in tumor weight administered 3 times a week for 3 weeks measured post last dose; format: functional, organism-based; conditions: dose 25-75 mg/kg
A-375 [16] = test: Antitumor activity against human A-375 cells xenografted in ip dosed Balb/c nude mouse assessed as reduction in tumor size administered 3 times a week for 3 weeks by caliper method; format: functional, organism-based; conditions: dose 25-75 mg/kg
A-375 [17] = test: Antitumor activity against human A-375 cells xenografted in Balb/c nude mouse assessed as change in tumor stroma at 30 mg/kg, ip administered 5 times a week for 3 weeks measured post last dose by trichrome staining based histopathological analysis; format: functional, organism-based; method in brief: as §1
A-375 [18] = test: Antitumor activity against human A-375 cells xenografted in Balb/c nude mouse assessed as change in tumor stroma at 25 mg/kg, ip administered 3 times a week for 3 weeks measured post last dose by trichrome staining based histopathological analysis; format: functional, organism-based; method in brief: as §1
A-375 [19] = test: Antitumor activity against human A-375 cells xenografted in Balb/c nude mouse assessed as change in tumor inflammation at 30 mg/kg, ip administered 5 times a week for 3 weeks measured post last dose by trichrome staining based histopathological analysis; format: functional, organism-based; method in brief: as §1
A-375 [20] = test: Antitumor activity against human A-375 cells xenografted in Balb/c nude mouse assessed as change in tumor inflammation at 25 mg/kg, ip administered 3 times a week for 3 weeks measured post last dose by trichrome staining based histopathological analysis; format: functional, organism-based; method in brief: as §1
A-375 [21] = test: Antitumor activity against human A-375 cells xenografted in Balb/c nude mouse assessed as vascularization at 75 mg/kg, ip administered 3 times a week during first week and twice a week for next 2 weeks measured post last dose by trichrome staining based histopathological analysis; format: functional, organism-based; conditions: time 3.0 weeks; method in brief: as §1
A-375 [22] = test: Antitumor activity against human A-375 cells xenografted in Balb/c nude mouse assessed as vascularization at 30 mg/kg, ip administered 5 times a week for 3 weeks measured post last dose by trichrome staining based histopathological analysis; format: functional, organism-based; method in brief: as §1
A-375 [23] = test: Antitumor activity against human A-375 cells xenografted in Balb/c nude mouse assessed as vascularization at 25 mg/kg, ip administered 3 times a week for 3 weeks measured post last dose by trichrome staining based histopathological analysis; format: functional, organism-based; method in brief: as §1
A-375 [24] = test: Antitumor activity against human A-375 cells xenografted in Balb/c nude mouse assessed as reduction in cell invasion at 25 mg/kg, ip administered 3 times a week for 3 weeks measured post last dose; format: functional, organism-based; method in brief: as §1
A-375 [25] = test: Antitumor activity against human A-375 cells xenografted in Balb/c nude mouse assessed as reduction in mitotic index at 25 mg/kg, ip administered 3 times a week for 3 weeks measured post last dose; format: functional, organism-based; method in brief: as §1

CNc1nc2ccccc2n2c(-c3ccc(O)c(O)c3)cnc12
inhibition (INH) [1]: Not Active
IC50 (A-375 [2]): 3 nM
IC50 (MeWo): 3 nM
IC50 (A2058): 4 nM
IC50 (IPC-298): 40 nM
Activity [3]: Non-Toxic
Activity (A-375 [4]): 80%
Activity [5]: Toxic
Activity [6]: Toxic
Activity [7]: Toxic
Activity [8]: Toxic
Activity [9]: Non-Toxic
Activity [10]: Non-Toxic
Activity [11]: Non-Toxic
Activity (A-375 [12]): 50%
Activity (A-375 [13]): Active
Activity (A-375 [14]): Active
Activity (A-375 [15]): Dose-dependent effect
Activity (A-375 [16]): Dose-dependent effect
Activity (A-375 [17]): inactive
Activity (A-375 [18]): inactive
Activity (A-375 [19]): inactive
Activity (A-375 [20]): inactive
Activity (A-375 [21]): inactive
Activity (A-375 [22]): inactive
Activity (A-375 [23]): inactive
Activity (A-375 [24]): Active
Activity (A-375 [25]): Active
